In the library only some 3.9% were active in any assay of this set; here they are far more common.
TMEM16A inh: TMEM16A chloride channel inhibitors, primary screen, cell-based, HTS; Anoctamin-1 (Mus musculus), Q8BHY3; normalized B-score (activity score, 25-100; higher = stronger inhibition) at 10 µM; AID 588511, 2011; HEK293 TMEM16A/YFP iodide influx fluorescence, ionomycin; hit rate 1.2% among 310,000;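 active = ratio plate-corrected score three or more library SD toward inhibition, starting fluorescence score within five deviations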;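 note: score derived from kinetic fluorescence span divided by baseline fluorescence per well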
CRFBP-R2 agonist: agonists of CRF-BP/CRF-R2 complex, primary screen, cell-based, HEK293, calcium dye fluorescence, uHTS; CRF-binding protein / CRF receptor 2 complex (human); calcium dye fluorescence (FLIPR); percent of saturating CRF peptide response; activation, % at 13.2 µM; hit rate 0.46% among 350,000; AID 588473, 2011;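 active = activation of at least 50%, plus an integration ratio under a set limit after plate pattern correction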;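 note: plate controls were neutral control wells without compound for no effect and CRF at EC100 for full effect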
TAAR1 antag: human TAAR1 antagonists, primary screen, Fluo-8 calcium fluorescence, CHO RD-HGA16 cells | inhibition, % at 3 µM | AID 624466, 2012 | antagonist | hit rate 1.5% among 360,000 | Trace amine-associated receptor 1 (Homo sapiens), Q96RJ0;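 active = inhibition above a per-plate cutoff, the mean inhibition of test compounds on that plate plus 3 SD, cut at about 49% in these data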;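 note: 0% = DMSO plus EC80 beta-PEA response and 100% = DMSO alone without agonist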
Target sequence (Q96RJ0 whole entry, looked up): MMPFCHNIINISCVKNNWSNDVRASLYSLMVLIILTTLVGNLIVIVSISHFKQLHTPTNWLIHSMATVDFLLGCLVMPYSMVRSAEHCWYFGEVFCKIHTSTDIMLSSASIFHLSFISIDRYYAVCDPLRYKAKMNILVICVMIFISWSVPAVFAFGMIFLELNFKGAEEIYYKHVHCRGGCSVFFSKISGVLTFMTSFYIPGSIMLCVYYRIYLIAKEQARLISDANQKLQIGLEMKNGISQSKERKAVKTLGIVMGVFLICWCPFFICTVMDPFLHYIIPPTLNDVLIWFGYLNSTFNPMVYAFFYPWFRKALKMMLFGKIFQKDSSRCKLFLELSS
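System: RD-HGA16 CHO cells with stable hTAAR1 and Gα16 | Probe or stimulus: EC80 β-phenethylamine stimulus | Dosing: 3 µM, single point | Times: Dye loading 75 min at 37 °C, then 30 min room temperature | Measured by: Fluo-8 calcium-sensitive fluorescence | Read-out basis: % inhibition of agonist calcium response | Replicates: n of 1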
TAAR1 ag: human TAAR1 agonists, primary screen, Fluo-8 calcium fluorescence, CHO RD-HGA16 cells; hit rate 0.99% among 360,000; activation, % at 3 µM; vehicle wells 0%, saturating PEA agonist 100%; Trace amine-associated receptor 1 (Homo sapiens), Q96RJ0;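 active = activation above the mean activation of all test compounds in the run plus 3 SD, cut at about 38% in these data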
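Signal – calcium-sensitive Fluo-8 signal, excitation 470-495, emission 515-575 nm · System – RD-HGA16 (CHO) cells co-expressing Gα16 and hTAAR1 · Incubation – 17-24 h seeding, 75 min 37 °C dye, 30 min RT · Compound dosing – 3 µM single concentration · Repeats – no replicates (n 1)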
CRFR2-BP antag: antagonists of CRF-BP/CRF-R2 complex, primary screen, cell-based, HEK293, calcium dye fluorescence, uHTS; CRF-induced calcium fluorescence; inhibition, % at 11.8 µM; hit rate 0.59% among 350,000;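 active = inhibition of the ligand-induced calcium signal above about 50% at the single tested concentration, limit read from the data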
ANO1 activ: TMEM16A chloride channel activators or potentiators, primary screen, cell-based, HTS | Anoctamin-1 (Mus musculus), Q8BHY3 | HEK293 TMEM16A/YFP-H148Q/I152L, iodide quench fluorescence; stronger effect = lower value | B-score at 10 µM | hit rate 0.3% among 340,000 | AID 623877, 2012;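 active = fluorescence-ratio B-score plate-corrected deviation score at least 3 library SD below zero, with starting fluorescence score within 5 deviations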;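 note: channel opened by trigger with iodide after compound preincubation; score built on the fluorescence ratio of max minus min over baseline; more negative score means more quench and so TMEM16A activation or potentiation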
nonsel antag count: nonselective antagonists in TAAR1 counter-screen cells, counter-screen for hTAAR1 antagonist project, cell-based, fluorescence, calcium | AID 651780, 2012 | counterscreen cell line, antagonist mode | hit rate 77% among 2,400 | inhibition, % at 3 µM | shares compounds with TAAR1 antag; in the data active = inhibition above about 22%;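 note: CHO-Ga16 host cells stimulated with ATP at an EC80 level; 0% = agonist EC80 plus vehicle and 100% = vehicle without agonist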
TAAR1 antag conf: human TAAR1 antagonists, retest of hits, confirmation, cell-based, fluorescence | hit rate 40% among 2,400 | AID 651785, 2012 | shares compounds with TAAR1 antag | TAAR1-expressing cells, fluorescence antagonist read-out | inhibition, % at 3 µM; in the data active = inhibition above about 49%;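 note: CHO-Ga16 host cells challenged with agonist PEA near its EC80; 0% = agonist at EC80 plus vehicle and 100% = vehicle with no agonist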
Ga16 nonsel ag: calcium activation in Ga16-expressing cells, counter-screen for TAAR1 antagonist project, cell-based, fluorescence | shares compounds with TAAR1 antag | agonist counterscreen | activation, % at 3 µM | hit rate 18% among 2,400; in the data active = activation above about 12%;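 note: 0% = vehicle wells and 100% = saturating stimulus response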
TAAR1 ag counter: TAAR1 activation by candidate antagonists – cell-based, fluorescence, counter-screen for TAAR1 antagonist project. shares compounds with TAAR1 antag. hTAAR1 cell line, agonist mode. activation, % at 3 µM. hit rate 2% among 2,400. AID 651955, 2012; in the data active = activation above about 37%;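 note: CHO cells stably expressing TAAR1 with calcium dye readout; 0% = DMSO vehicle and 100% = full agonist response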
* marks the source's active call; other numbers are inactive results; i = inactive; / = no result given.

SMILES	TMEM16A inh	CRFBP-R2 agonist	TAAR1 antag	TAAR1 ag	CRFR2-BP antag	ANO1 activ	nonsel antag count	TAAR1 antag conf	Ga16 nonsel ag	TAAR1 ag counter
COc1cc(NC(=O)c2ccccc2Cl)ccc1NC(=O)c1cccs1	i	4	0	4	3	i	/	/	/	/
CCOC(=O)N/N=C/c1c(C)c(C(=O)c2ccc(F)cc2)n2ccccc12	i	0	68*	2	18	i	22*	44	3	-1
COc1ccc(CNC(=O)COc2ccc(S(=O)(=O)N3CCCCC3)cc2Cl)cc1	i	6	73*	10	-13	i	26*	45	10	13
CC(C)C1C(=O)N(Cc2cn(CCC3OCCO3)nn2)CCS(=O)(=O)N1Cc1ccc(-c2ccc(Cl)cc2)cc1 (stereo unspecified)	/	1	53*	11	7	/	30*	31	8	4
OCC[C@@H]1C[C@@H](O)[C@H](O)[C@@]2(CCCCO2)O1	i	-1	12	1	6	i	/	/	/	/
CN(C(=O)COC(=O)c1cccc(S(=O)(=O)N2CCCCCC2)c1)c1ccccc1	/	-2	-15	6	0	/	/	/	/	/
CN(CC(=O)Nc1ccccc1Br)C(=O)c1ccccc1OCc1ccc(Cl)cc1	/	0	28	16	10	i	/	/	/	/
CCN(CC)C(=O)c1[nH]cnc1C(=O)NCC(=O)OCc1ccccc1	i	-1	71*	25	7	i	25*	52*	9	9
COc1ccccc1C(=O)NCC[N+](C)(C)C	/	/	2	1	/	/	/	/	/	/
Cc1cc(C(=O)COC(=O)c2nccnc2N)c(C)n1C	i	0	105*	-3	-9	i	11	7	-1	-2
Cc1ccc(S(=O)(=O)N2[C@@H](c3ccccc3F)C(C(=O)O)=CC[C@H]2c2cccc(Cl)c2)cc1	i	2	14	1	0	i	/	/	/	/
Cc1cc(C)c2[nH]c(C(=O)Nc3ccc4c(c3)OCO4)cc2c1	i	-1	-41	-2	29	i	/	/	/	/
CCCOc1ccccc1OCC(=O)Nc1ccc(S(=O)(=O)N2CCCC2)cc1	i	2	65*	4	-8	i	20	42	7	13
O=C(NCc1cccs1)c1cc(-c2ccccc2)nc2ccccc12	i	0	58*	7	16	i	23*	40	7	6
CC(=O)N1N=C(c2cccc(O)c2)CC1c1cccs1 (stereo unspecified)	i	-1	71*	16	7	i	18	44	7	12
CCC(C)c1ccc(NC(=O)COc2c(F)c(F)c(C(F)(F)F)c(F)c2F)cc1 (stereo unspecified)	i	7	51*	1	-66	i	14	17	1	2
COc1ccc(N2C(=O)CC(NCCNc3ccc([N+](=O)[O-])cn3)C2=O)cc1 (stereo unspecified)	i	-1	-6	1	4	i	/	/	/	/

Compound activity: PubChem, several laboratories
